Experimental data from ChEMBL document CHEMBL1914440, “Discovery of potent, selective, and orally bioavailable alkynylphenoxyacetic acid CRTH2 (DP2) receptor antagonists for the treatment of allergic inflammatory diseases” (J Med Chem, 2011).

Legend:
[1] = Percentage unbound in mouse plasma; format: ADME, cell-free
[2] = Percentage unbound in human plasma; format: ADME, cell-free
[3] = molecular target: T1, Prostaglandin D2 receptor 2 (Homo sapiens, UniProt Q9Y5Y4); assay: Displacement of [3H]PGD2 from human CRTH2 expressed in chinese hamster CHO cells by liquid scintillation counting; format: cell-based
T1 sequence (Q9Y5Y4 whole entry): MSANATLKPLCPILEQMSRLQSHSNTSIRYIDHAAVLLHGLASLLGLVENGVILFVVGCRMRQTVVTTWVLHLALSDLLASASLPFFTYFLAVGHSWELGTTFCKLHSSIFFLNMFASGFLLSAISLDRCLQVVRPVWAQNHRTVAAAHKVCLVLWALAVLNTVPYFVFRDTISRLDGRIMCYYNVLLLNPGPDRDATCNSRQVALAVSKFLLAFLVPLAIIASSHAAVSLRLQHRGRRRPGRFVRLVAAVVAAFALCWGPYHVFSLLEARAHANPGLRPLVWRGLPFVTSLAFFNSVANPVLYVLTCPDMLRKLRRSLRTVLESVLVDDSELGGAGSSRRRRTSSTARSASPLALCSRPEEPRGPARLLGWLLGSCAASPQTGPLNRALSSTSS
How it was run: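 Scintillation proximity competition assay: 2–5 μg human CRTH2 cell membranes, 1.5 nM [3H]PGD2, WGA-SPA beads, 10 mM HEPES/KOH pH 7.4, 10 mM MnCl2, protease inhibitors, 1% DMSO; 90 min, room temperature, shaking. Nonspecific binding defined with 1 μM PGD2. Ki by Cheng–Prusoff, mean of ≥3 independent dose–response experiments.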

[4] = Percentage unbound in rat plasma; format: ADME, cell-free
[5] = Intrinsic clearance in human liver microsomes assessed per mg of protein at 1 uM by LC/MS/MS analysis; format: ADME, Microsome
[6] = Intrinsic clearance in rat liver microsomes assessed per mg of protein at 1 uM by LC/MS/MS analysis; format: ADME, Microsome
[7] = Clearance in BALB/c mouse at 5 mg/kg, po by LC/MS/MS analysis; format: ADME, organism-based; set-up: dose 5 mg/kg, route oral; conditions: in vivo
[8] = Oral bioavailability in BALB/c mouse at 5 mg/kg by LC/MS/MS analysis; format: ADME, organism-based; conditions: in vivo
How it was run: (§1)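 Mouse PK after a 5 mg/kg oral dose.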

[9] = AUC in BALB/c mouse at 5 mg/kg, po; format: ADME, organism-based; set-up: dose 5 mg/kg, route oral; conditions: plasma; how it was run: as §1
[10] = molecular target: T2, Prostaglandin D2 receptor 2 (Homo sapiens) (UniProt Q9Y5Y4); assay: Partial agonist activity at human CRTH2 expressed in chinese hamster CHO cells by cellular dielectric spectroscopy relative to PGD2; format: functional, cell-based
T2 sequence (whole entry): T1 sequence (Q9Y5Y4 whole entry)
How it was run: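 CHO-CRTH2 cells seeded at 100000/well, grown 24 h at 37 °C, washed into HBSS/10 mM HEPES pH 7.4 with 1% DMSO; impedance recorded. Agonism: compound alone, 25 min read. Antagonism: PGD2 at EC80 added to cell–compound mixture, 25 min read. Run with 0.1% BSA.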

Cc1ccc(S(=O)(=O)N(C)C)cc1C#Cc1cc(Cl)ccc1OCC(=O)O
fraction unbound [1]: 0.01
fraction unbound [2]: 0.004
Ki [3]: 5 nM
fraction unbound [4]: 0.004
microsomal CLint at 1 µM [5]: < 10 µL/min/mg
microsomal CLint at 1 µM [6]: 22 µL/min/mg

O=C(O)COc1ccc(Cl)cc1C#Cc1ccc2c(c1)S(=O)(=O)c1ccccc1-2
fraction unbound [2]: < 0.001
Ki [3]: 12 nM
CL/F [7]: 1.67 mL/min/kg

CCCS(=O)(=O)c1ccc(Cl)c(C#Cc2cc(Cl)ccc2OCC(=O)O)c1
fraction unbound [1]: 0.006
fraction unbound [2]: 0.003
Ki [3]: 2.1 nM
CL/F [7]: 16.7 mL/min/kg
bioavailability [8]: 112%
fraction unbound [4]: 0.002
microsomal CLint at 1 µM [5]: < 10 µL/min/mg
microsomal CLint at 1 µM [6]: < 10 µL/min/mg

O=C(O)COc1ccc(Cl)cc1C#Cc1cccc(S(=O)(=O)CCO)c1
fraction unbound [1]: 0.3
fraction unbound [2]: 0.047
Ki [3]: 10 nM
fraction unbound [4]: 0.081

Cc1ccc(S(=O)(=O)NC(C)C)cc1C#Cc1cc(Cl)ccc1OCC(=O)O
fraction unbound [1]: 0.01
fraction unbound [2]: 0.004
Ki [3]: 3.4 nM
fraction unbound [4]: 0.004
microsomal CLint at 1 µM [5]: < 10 µL/min/mg
microsomal CLint at 1 µM [6]: 12 µL/min/mg

CC(C)c1ccc(S(C)(=O)=O)cc1C#Cc1cc(C#N)ccc1OCC(=O)O
Ki [3]: 12 nM
CL/F [7]: 145 mL/min/kg
AUC [9]: 151 ng·h/mL
bioavailability [8]: 26%

CC(C)S(=O)(=O)c1ccc(F)c(C#Cc2cc(Cl)ccc2OCC(=O)O)c1
Ki [3]: 4 nM
CL/F [7]: 5.83 mL/min/kg
bioavailability [8]: 130%

Cc1ccc(S(=O)(=O)CCCO)cc1C#Cc1cc(Cl)ccc1OCC(=O)O
fraction unbound [1]: 0.048
fraction unbound [2]: 0.015
Ki [3]: 8 nM
fraction unbound [4]: 0.018

Cc1ccc(S(=O)(=O)N2CCCCC2C)cc1C#Cc1cc(Cl)ccc1OCC(=O)O (configuration not stated)
Ki [3]: 1.9 nM
microsomal CLint at 1 µM [5]: 89 µL/min/mg
microsomal CLint at 1 µM [6]: 418 µL/min/mg

CCCS(=O)(=O)c1cccc(C#Cc2cc(-c3ccccc3)ccc2OCC(=O)O)c1
Emax [10]: 68%
Ki [3]: 19 nM

COCCNS(=O)(=O)c1ccc(C)c(C#Cc2cc(Cl)ccc2OCC(=O)O)c1
Ki [3]: 3.6 nM
CL/F [7]: 33.3 mL/min/kg
AUC [9]: 831 ng·h/mL
bioavailability [8]: 33%
microsomal CLint at 1 µM [5]: < 10 µL/min/mg
microsomal CLint at 1 µM [6]: < 10 µL/min/mg

CCCc1ccc(S(C)(=O)=O)cc1C#Cc1cc(Cl)ccc1OCC(=O)O
fraction unbound [1]: 0.006
fraction unbound [2]: 0.002
Ki [3]: 8.6 nM
fraction unbound [4]: 0.002

COCCN(C)S(=O)(=O)c1ccc(C)c(C#Cc2cc(Cl)ccc2OCC(=O)O)c1
fraction unbound [1]: 0.007
fraction unbound [2]: 0.006
Ki [3]: 4.1 nM
fraction unbound [4]: 0.007
microsomal CLint at 1 µM [5]: 32 µL/min/mg
microsomal CLint at 1 µM [6]: 49 µL/min/mg

CCCS(=O)(=O)c1ccc(F)c(C#Cc2cc(Cl)ccc2OC(C)(C)C(=O)O)c1
Ki [3]: 260 nM

CN(C)C(=O)c1cccc(C#Cc2cc(Cl)ccc2OCC(=O)O)c1
Ki [3]: 52 nM

Cc1ncccc1C#Cc1cc(Cl)ccc1OCC(=O)O
Ki [3]: 143 nM

CCCCCCc1ccncc1C#Cc1cc(Cl)ccc1OCC(=O)O
Ki [3]: 43 nM

CS(=O)(=O)c1cc(C#Cc2cc(Cl)ccc2OCC(=O)O)ccc1-c1cccc(Cl)c1
Ki [3]: 16 nM

COC1(C)c2ccc(C#Cc3cc(Cl)ccc3OCC(=O)O)cc2S(=O)(=O)C1(C)C (configuration not stated)
Ki [3]: 25 nM

CCCS(=O)(=O)c1cccc(C#Cc2c(OCC(=O)O)ccc3ccccc23)c1
Ki [3]: 44 nM

CS(=O)(=O)Cc1cccc(C#Cc2cc(Cl)ccc2OCC(=O)O)c1
Ki [3]: 48 nM

Cc1ncc(S(=O)(=O)N(C)C)cc1C#Cc1cc(Cl)ccc1OCC(=O)O
Ki [3]: 41 nM

O=C(O)COc1ccccc1C#Cc1ccccc1Cl
Ki [3]: 747 nM

O=C(O)COc1ccc(Cl)cc1C#Cc1cncc(S(=O)(=O)N2CCOCC2)c1
Ki [3]: 41 nM

CN(C)C(=O)c1ccc(C#Cc2cc(Cl)ccc2OCC(=O)O)cc1
Ki [3]: 55 nM

Cc1ccc(S(=O)(=O)N(C)C(C)C)cc1C#Cc1cc(Cl)ccc1OCC(=O)O
fraction unbound [1]: 0.005
fraction unbound [2]: 0.002
Ki [3]: 3.8 nM
microsomal CLint at 1 µM [5]: < 10 µL/min/mg
microsomal CLint at 1 µM [6]: 64 µL/min/mg

CC(C)S(=O)(=O)c1cc(C#Cc2cc(Cl)ccc2OCC(=O)O)ccc1C(=O)N(C)C
Ki [3]: 65 nM

CCCS(=O)(=O)c1cccc(C#Cc2cc(-c3cccs3)ccc2OCC(=O)O)c1
Ki [3]: 12 nM

CC(C)c1ccc(S(C)(=O)=O)cc1C#Cc1cc(Cl)ccc1OCC(=O)O
fraction unbound [1]: 0.013
fraction unbound [2]: 0.003
Ki [3]: 4.6 nM
CL/F [7]: 8.33 mL/min/kg
AUC [9]: 2650 ng·h/mL
bioavailability [8]: 29%
fraction unbound [4]: 0.004

Cc1ccc(S(=O)(=O)C(C)C)cc1C#Cc1cc(Cl)ccc1OCC(=O)O
Ki [3]: 6 nM

CN(C)S(=O)(=O)c1ccc(F)c(C#Cc2cc(Cl)ccc2OCC(=O)O)c1
fraction unbound [1]: 0.029
fraction unbound [2]: 0.009
Ki [3]: 3.1 nM
CL/F [7]: 10 mL/min/kg
fraction unbound [4]: 0.007
microsomal CLint at 1 µM [5]: < 10 µL/min/mg
microsomal CLint at 1 µM [6]: < 10 µL/min/mg

CCCS(=O)(=O)c1ccc(F)c(C#Cc2cc(Cl)ccc2OC(C)C(=O)O)c1 (configuration not stated)
Ki [3]: 3 nM

CC(C)S(=O)(=O)c1ccc(Cl)c(C#Cc2cc(Cl)ccc2OCC(=O)O)c1
Ki [3]: 2.9 nM
CL/F [7]: 11.7 mL/min/kg

Cc1ccc(S(=O)(=O)c2ccccc2)cc1C#Cc1cc(Cl)ccc1OCC(=O)O
Ki [3]: 6 nM

O=C(O)COc1ccc(Cl)cc1C#Cc1ccc(F)cc1F
Ki [3]: 101 nM

CCCS(=O)(=O)c1ccc(C)c(C#Cc2cc(Cl)ccc2OC(CC(C)C)C(=O)O)c1 (configuration not stated)
Ki [3]: 515 nM

CC1(C)C(O)c2ccc(C#Cc3cc(Cl)ccc3OCC(=O)O)cc2S1(=O)=O (configuration not stated)
Ki [3]: 33 nM

Cc1ccc(OCC(=O)O)c(C#Cc2ccccc2Cl)c1
Ki [3]: 283 nM

O=C(O)COc1ccc(Cl)cc1C#Cc1cccnc1
fraction unbound [2]: 0.029
Ki [3]: 117 nM

Cc1ccc(S(=O)(=O)N2CCCCC2)cc1C#Cc1cc(Cl)ccc1OCC(=O)O
Ki [3]: 5 nM

CS(=O)(=O)c1cc(C#Cc2cc(Cl)ccc2OCC(=O)O)ccc1-c1ccccc1Cl
Ki [3]: 3.5 nM

CCCS(=O)(=O)c1cc(C#Cc2cc(Cl)ccc2OCC(=O)O)c(C)cc1NC(C)=O
Ki [3]: 1.3 nM

CCCC(Oc1ccc(Cl)cc1C#Cc1cc(S(=O)(=O)CCC)ccc1C)C(=O)O (configuration not stated)
Ki [3]: 57 nM

COCc1ccc(C#Cc2cc(Cl)ccc2OCC(=O)O)c(F)c1
Ki [3]: 22 nM

Cc1cc[n+]([O-])cc1C#Cc1cc(Cl)ccc1OCC(=O)O
Ki [3]: 17 nM

COc1ccccc1C#Cc1cc(Cl)ccc1OCC(=O)O
Ki [3]: 190 nM

CCCS(=O)(=O)c1ccc(C)c(C#Cc2cc(Cl)ccc2OC(C)C(=O)O)c1 (configuration not stated)
Ki [3]: 1.2 nM

Cc1ccc(S(=O)(=O)N(C)CC(C)C)cc1C#Cc1cc(Cl)ccc1OCC(=O)O
Ki [3]: 4.2 nM
microsomal CLint at 1 µM [5]: 79 µL/min/mg
microsomal CLint at 1 µM [6]: 119 µL/min/mg

CCNS(=O)(=O)c1ccc(C)c(C#Cc2cc(Cl)ccc2OCC(=O)O)c1
fraction unbound [1]: 0.008
fraction unbound [2]: 0.005
Ki [3]: 4.4 nM
fraction unbound [4]: 0.008
microsomal CLint at 1 µM [5]: < 10 µL/min/mg
microsomal CLint at 1 µM [6]: 24 µL/min/mg

O=C(O)COc1ccc(Cl)cc1C#Cc1ccccc1C(F)(F)F
Ki [3]: 24 nM

O=C(O)COc1ccc(Cl)cc1C#Cc1ccncc1
Ki [3]: 601 nM

O=C(O)COc1ccc(Cl)cc1C#Cc1ccc2c(c1)S(=O)(=O)CC2
Ki [3]: 23 nM

O=C(O)COc1ccc(Cl)cc1C#Cc1ccccc1Cl
Ki [3]: 28 nM

CS(=O)(=O)c1ccc(C#Cc2cc(Cl)ccc2OCC(=O)O)cc1
Ki [3]: 86 nM

CCCS(=O)(=O)c1ccc(C)c(C#Cc2cc(Cl)ccc2OC(CC)C(=O)O)c1 (configuration not stated)
Ki [3]: 30 nM

CCN(Cc1cc(-c2ccc(OC)cn2)ccc1-c1cc(CC(=O)O)ccc1OC)C(=O)C1CC1
Ki [3]: 5 nM

Cc1ccc(S(=O)(=O)N2CCOCC2)cc1C#Cc1cc(Cl)ccc1OCC(=O)O
Ki [3]: 3.6 nM
CL/F [7]: 31.7 mL/min/kg
AUC [9]: 1220 ng·h/mL
bioavailability [8]: 48%
microsomal CLint at 1 µM [5]: < 10 µL/min/mg
microsomal CLint at 1 µM [6]: 10 µL/min/mg

CC(C)(C)N1C(=O)c2ccc(C#Cc3cc(Cl)ccc3OCC(=O)O)cc2S1(=O)=O
Ki [3]: 14 nM

Cc1ccc(S(=O)(=O)CC(C)C)cc1C#Cc1cc(Cl)ccc1OCC(=O)O
Ki [3]: 3 nM

O=C(O)COc1ccc(Cl)cc1C#Cc1ccc(CO)cc1F
Ki [3]: 28 nM
CL/F [7]: 35 mL/min/kg
bioavailability [8]: 3%
microsomal CLint at 1 µM [5]: < 10 µL/min/mg
microsomal CLint at 1 µM [6]: < 10 µL/min/mg

O=C(O)COc1ccc(Cl)cc1C#Cc1cccc(C(F)(F)F)c1
Ki [3]: 92 nM

CNS(=O)(=O)c1ccc(C)c(C#Cc2cc(Cl)ccc2OCC(=O)O)c1
Ki [3]: 10 nM

COCc1ccc(F)c(C#Cc2cc(Cl)ccc2OCC(=O)O)c1
Ki [3]: 72 nM

CCCc1ccncc1C#Cc1cc(Cl)ccc1OCC(=O)O
Ki [3]: 4.3 nM

Cc1ccc(S(=O)(=O)CCO)cc1C#Cc1cc(Cl)ccc1OCC(=O)O
Ki [3]: 19 nM

O=C(O)COc1ccc(Cl)cc1C#Cc1cccc(CO)c1F
Ki [3]: 41 nM

O=C(O)COc1ccc(Cl)cc1C#Cc1ccccn1
Ki [3]: 1120 nM
